Variants at the floor of the assay were thinned out.
B1: tRNA (parent)
chain: GUUCCGUUGGCGUAAUGGUAACGCGUCUCCCUCCUAAGGAGAAGACUGCGGGUUCGAGUCCCGUACGGAACG

Variants of: B1
Experiment: yeast fitness relative to wild type (ratio to wild type); higher = fitter; tRNA-Arg(CCU), competitive growth, 37 C, YPD
Summary of the method: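 Genotype frequency changes were the basis for Darwinian fitness relative to wild type. The frequencies came from 100-nucleotide paired-end sequencing of gene amplicons from the start population and each end population of pooled yeast strains with tRNA-Arg(CCU) gene variants at the native locus. Competition ran in YPD at 37°C for 24 hours in six replicates, genotypes needed ≥ 100 starting reads, and estimates < 0.5 were set to 0.5.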

Row | Variant | yeast fitness
1 | U2C U35A C60A | ≤ 0.5
2 | U2C C31A A70U | 0.76
3 | U2C U3A A40C | ≤ 0.5
4 | U2C C61G A65U | 0.547
5 | U2C G12A C24A U28A A42C U47G C49G | 0.582
6 | U2C U3C A45G C61A | ≤ 0.5
7 | U2C C61U G68A | ≤ 0.5
8 | U2C U28G A43U G56C A57U G67A | ≤ 0.5
9 | U2C C27U A43G | 0.593
10 | U2C G18A U28C A42C G56C A65C | 0.61
11 | U2C C55A A57C G67C G68A | 0.575
12 | U2C C46U U59C | 0.705
13 | U2C G18C A21G C27A C30U G38A | ≤ 0.5
14 | U2C G23C C55G A69U | ≤ 0.5
15 | U2C C55A | 0.7
16 | U2C G44A | 0.86
17 | U2C G44C | 0.846
18 | U2C G23C C31G C33U A42G G67U | ≤ 0.5
19 | U2C U28A G67A | ≤ 0.5
20 | U2C C31G U35A | ≤ 0.5
21 | U2C C29A C34G A43U G52A | 0.682
22 | U2C U28A | 0.563
23 | U2C U28C | 0.912
24 | U2C G18C G23C C33U G39A A43U C62A G63C | 0.851

Row | Variant | yeast fitness
25 | U2C U26G | 0.997
26 | U2C G63A | 0.799
27 | U2C U7A C34U G44C | ≤ 0.5
28 | U2C C27U A36C | ≤ 0.5
29 | U2C C27U A36G | 0.575
30 | U2C C33U A42G G44C | ≤ 0.5
31 | U2C G6A G23A C27U A45C C60A | 0.605
32 | U2C G39A G44A | 0.66
33 | U2C G10A U54A C62U C66A | ≤ 0.5
34 | U2C G18A C24U | 0.529
35 | U2C G17A A43C C49U U54A G56C A65U A70C | ≤ 0.5
36 | U2C U26C C55A | 0.732
37 | U2C U47A A70G | 1.15
38 | U2C G51A | 0.822
39 | U2C G51C | 0.687
40 | U2C G6A C31U C49U | 0.641
41 | U2C U8A G38C C60A | ≤ 0.5
42 | U2C U3A C31G U35A | ≤ 0.5
43 | U2C C29U C66G G68A | ≤ 0.5
44 | U2C C30G C33A | ≤ 0.5
45 | U2C U47A | 0.982
46 | U2C C29A C31A A40U C49U | 0.554
47 | U2C G12C A14G C29U U59G G63C | ≤ 0.5
48 | U2C U8G G23A C24G G44A | ≤ 0.5

Row | Variant | yeast fitness
49 | U2C U28C A37U U53A | 0.547
50 | U2C G10A G12A G18C C33U A69C | ≤ 0.5
51 | U2C U16C C22A U35A A45C | ≤ 0.5
52 | U2C G6A C61G | ≤ 0.5
53 | U2C U28C C34U | ≤ 0.5
54 | U2C G56C | 0.727
55 | U2C G25A A42U C55G | ≤ 0.5
56 | U2C U19C U59A | 0.582
57 | U2C G23A G38A G56C C61U | ≤ 0.5
58 | U2C G25A A42U A65C G67U | 0.578
59 | U2C U8G C49A C55U C66A A69C | ≤ 0.5
60 | U2C U3C C34U | 0.571
61 | U2C C29A A57C | ≤ 0.5
62 | U2C C34G U59A | ≤ 0.5
63 | U2C G48A C60U | ≤ 0.5
64 | U2C G23A C24U A45U C60A | 0.61
65 | U2C G52C | 0.661
66 | U2C G23C C31G C33U A42G G52C A70G | ≤ 0.5
67 | U2C G12A G18C C33U | 0.561
68 | U2C U13C G38A | 0.596
69 | U2C G9U C61G | ≤ 0.5
70 | U2C G17A A37C | 0.791
71 | U2C C61U A65G | 0.711
72 | U2C U16A G67C | 0.644

Row | Variant | yeast fitness
73 | U2C C46G G63A A70U | ≤ 0.5
74 | U2C G25A G52A | ≤ 0.5
75 | U2C U19C U54A A69C | ≤ 0.5
76 | U2C U35G A40C | 0.587
77 | U2C U19A C24U G38A U54C C66A | ≤ 0.5
78 | U2C G44A C46U A69C | 0.784
79 | U2C G12C A40C | ≤ 0.5
80 | U2C U16C C27G C55U U59G | ≤ 0.5
81 | U2C G9U A20C A57G A65C | ≤ 0.5
82 | U2C G12A A15G A43U C62G | ≤ 0.5
83 | U2C U19A | 0.845
84 | U2C U32A A65G | ≤ 0.5
85 | U2C G25C A36U G38A | ≤ 0.5
86 | U2C G23A G38A G56C C61U G67A | ≤ 0.5
87 | U2C G9C A69C | 0.524
88 | U2C C30A U47C A65C C66G | ≤ 0.5
89 | U2C U7A C24A A37G A42U G48C U54A | ≤ 0.5
90 | U2C U7A C22A A36U A45U C60U C62U C66U | 0.541
91 | U2C C34A | 0.77
92 | U2C C66U | 0.968
93 | U2C U13C C61G | ≤ 0.5
94 | U2C C31G C55G | 0.569
95 | U2C U32G | 0.674
96 | U2C G48A | 0.928

Row | Variant | yeast fitness
97 | U2C G10C A40C G52C G67A | ≤ 0.5
98 | U2C U3G G18A A65U | ≤ 0.5
99 | U2C G25A A42U | 0.561
100 | U2C U19A U26A C29A C46G U54A | ≤ 0.5
101 | U2C C33U A42C U64C A70G | ≤ 0.5
102 | U2C C29A G44C C46G C62A | ≤ 0.5
103 | U2C U3C A21C C24A A65C | ≤ 0.5
104 | U2C G44A A70C | 0.884
105 | U2C G50C C60G | ≤ 0.5
106 | U2C U35C | 0.829
107 | U2C C31A G38C G50A | 0.604
108 | U2C U13A G39C C60G | ≤ 0.5
109 | U2C U16C C27G G68A | ≤ 0.5
110 | U2C U7G U32A U59A | 0.501
111 | U2C G48C C49U U53C | ≤ 0.5
112 | U2C U13G C22U C60G A65G | ≤ 0.5
113 | U2C G18A G25A C66U | ≤ 0.5
114 | U2C G18A G25A | 0.599
115 | U2C C29U G56A | 0.625
116 | U2C G23C C55G | 0.553
117 | U2C U35A C55A C66A | 0.521
118 | U2C G12A G18C C33U C55U | ≤ 0.5
119 | U2C U16A C49U A65C A69C | ≤ 0.5
120 | U2C U47A U53A | ≤ 0.5

Row | Variant | yeast fitness
121 | U2C G6A A42C C66U | ≤ 0.5
122 | U2C U3C C34U G63A | ≤ 0.5
123 | U2C C33U C61G | ≤ 0.5
124 | U2C G18C A21G | 0.569
125 | U2C C29U A37G A65G | ≤ 0.5
126 | U2C G50A U54A G67A | ≤ 0.5
127 | U2C U16G | 0.96
128 | U2C C30U C33U | 0.512
129 | U2C U16A G38C G63A | 0.552
130 | U2C G58A G68C | 0.645
131 | U2C U13C | 0.991
132 | U2C C29A G63A | ≤ 0.5
133 | U2C G6C G25A A36C | ≤ 0.5
134 | U2C G10C C24A C31U A36C A43C C55A | 0.546
135 | U2C C27U A43G G56A | ≤ 0.5
136 | U2C C60A C66U | 0.576
137 | U2C G67U | 0.81
138 | U2C U19G A69C | 0.543
139 | U2C G12A U19C A21U G58C | 0.603
140 | U2C G10C C11U C34A A37C C60A G67C | 0.7
141 | U2C G38A | 0.901
142 | U2C U3A A14C C30U A40U C49U | ≤ 0.5
143 | U2C U3C G25C C27G | ≤ 0.5
144 | U2C G6C C11G A15C G25C C27G C30G G38C | ≤ 0.5

Row | Variant | yeast fitness
145 | U2C C49U | 0.808
146 | U2C U26C C61G G63A A69U | 0.56
147 | U2C U16A A40G G48A | ≤ 0.5
148 | U2C G12A A36U C62G | ≤ 0.5
149 | U2C C55G G56C A69U | ≤ 0.5
150 | U2C U13C C22G U26A C31U A42C G50C U64A C66U G68C | ≤ 0.5
151 | U2C G39U | 0.819
152 | U2C U28A G52A | ≤ 0.5
153 | U2C G6C | 0.861
154 | U2C G18A A36C A45U C49G | ≤ 0.5
155 | U2C U3C C22U C34U | ≤ 0.5
156 | U2C G10C A21G | ≤ 0.5
157 | U2C G6A A57U C62U | ≤ 0.5
158 | U2C C29U A37G C66U | 0.578
159 | U2C C46A | 0.942
160 | U2C C27U C46U G48A | 0.636
161 | U2C C31G G58C G67C | 0.53
162 | U2C U13A C61U | ≤ 0.5
163 | U2C U28A A43C A57C C62A | 0.572
164 | U2C C29U | 0.81
165 | U2C C29G | 0.626
166 | U2C C29A | 0.659
167 | U2C C29U G38C A43U U53G | ≤ 0.5

— the RNAGym collection of RNA variant scans (doi:10.1126/science.aae0568)
